Activity calls are given as the source filed them.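 Rule for the calls, unless noted: active = GFP response above 150% of the DMSO level; inconclusive = fewer than 70 events counted for a yeast strain; inactive = the rest.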
Experiments:
[1] = RPL19A-GFP modulators, yeast TOR pathway, confirmation, cell-based, S. cerevisiae, flow cytometry, cherry picks, mother/daughter gates (AID 2270;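 active = GFP response below 50% of the DMSO control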); conditions: S. cerevisiae RPL19A-GFP strain, 3 h, at 10 µM, stronger effect = lower value, 100 = same GFP as DMSO wells
[2] = LAP4-GFP expression modulators in yeast, confirmation, cell-based, cherry picks, flow cytometry, mother/daughter gates (AID 2271;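 active = GFP response above 150% of the DMSO control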;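 note: ratio of sample to DMSO plate mean so 100% equals DMSO level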); conditions: S. cerevisiae LAP4-GFP strain, 3 h, at 10 µM, stronger effect = higher value, 100 means same as DMSO control
Method in brief: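 System: GFP-fusion yeast strain | Input: Yeast cells seeded at OD600 of 0.2 | Technique: HT flow cytometry, GFP fluorescence channel | Read-out: % GFP response vs DMSO | Dosing: Single test-compound dose, 10 µM final | Controls: Positive rapamycin (400 ng/mL), negative DMSO | Times: 3 h treatment at 30 °C with rotation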

[3] = modulators of MEP2-GFP levels in yeast, confirmation, S. cerevisiae, flow cytometry GFP, cherry picks (AID 2272;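 active = GFP response above 150% of the DMSO control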;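 note: ratio of well signal to plate DMSO mean so 100% equals DMSO level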); conditions: S. cerevisiae MEP2-GFP strain, 3 h, at 10 µM, stronger effect = higher value
[4] = AGP1-GFP expression modulators, hit retest, confirmation, cell-based, flow cytometry, S. cerevisiae, cherry picks (AID 2273);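 note: median GFP channel fluorescence over the whole cell population gate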; conditions: S. cerevisiae AGP1-GFP strain, 3 h, at 10 µM
[5] = modulators of CIT2-GFP expression in yeast, confirmation, S. cerevisiae, GFP fusion, cherry picks, mother/daughter gates (AID 2274); conditions: S. cerevisiae CIT2-GFP strain, flow cytometry, 3 h, at 10 µM, stronger effect = higher value
[6] = measured here: daughter cell gate
[7] = measured here: mother cell gate
[8] = measured here: daughter cell gate response
[9] = measured here: mother cell gate response

Row | SMILES | GFP response vs DMSO [1] | GFP response vs DMSO [1, 6] | GFP response vs DMSO [1, 7] | GFP response relative to DMSO [2] | GFP response relative to DMSO [2, 8] | GFP response relative to DMSO [2, 9] | GFP response vs DMSO [3] | GFP response, % of DMSO [4] | GFP response, % of DMSO [5] | GFP response, % of DMSO [5, 6] | GFP response, % of DMSO [5, 7]
1 | CCOC(=O)c1sc(NC(=O)CN2C(=O)c3cccc4cccc(c34)C2=O)nc1C | 96.6% (inactive) | 98.1% | 96.9% | 87.6% (inactive) | 86.4% | 87.6% | 100% (inactive) | 98.3% (inactive) | 98.3% (inactive) | 101% | 97.3%
2 | CCOC(=O)c1ccc(NC(=O)c2nc(S(=O)(=O)Cc3ccccc3)ncc2Cl)cc1 | 99.5% (inactive) | 99% | 98.9% | 93.8% (inactive) | 95.6% | 95.2% | 102% (inactive) | 101% (inactive) | 97.8% (inactive) | 94.8% | 97.7%
3 | O=C(/C(=C/O)N=Nc1ccc(Cl)cc1)c1ccncc1 | 101% (inactive) | 99.3% | 98.8% | 111% (inactive) | 101% | 115% | 132% (inactive) | 101% (inactive) | 90.3% (inactive) | 88.7% | 88.2%
4 | CCOc1cc(C)c(S(=O)(=O)N2CCCC2)cc1C | 90% (inactive) | 83.8% | 91.1% | 137% (inactive) | 128% | 145% | 92.6% (inactive) | 94.5% (inactive) | 78.5% (inactive) | 72.1% | 80.9%
5 | Cc1ccc(NCN2C(=O)C3C4C=CC(C4)C3C2=O)cc1 (stereo not drawn) | 96.4% (inactive) | 97% | 98.1% | 95.3% (inactive) | 93.6% | 96.5% | 97.5% (inactive) | 98.4% (inactive) | 102% (inactive) | 102% | 100%
6 | O=C(CCc1ccccc1)NNC(=S)NC(=O)c1ccccc1 | 106% (inactive) | 106% | 107% | 186% (active) | 180% | 185% | 116% (inactive) | 100% (inactive) | 106% (inactive) | 113% | 100%
7 | CC(C)c1nnc(SCC(=O)N2CCc3ccccc32)n1C | 102% (inactive) | 101% | 101% | 96.2% (inactive) | 95.6% | 99.3% | 102% (inactive) | 97.6% (inactive) | 97.8% (inactive) | 98.1% | 96.6%
8 | COCCNC(=O)c1ccc(Cl)c(Cl)c1 | 97.2% (inactive) | 95.6% | 95.3% | 102% (inactive) | 101% | 96.1% | 100% (inactive) | 100% (inactive) | 105% (inactive) | 103% | 93.8%
9 | Cc1ccc(Sc2ccc([N+](=O)[O-])cc2[N+](=O)[O-])nc1 | 99.7% (inactive) | 101% | 100% | 103% (inactive) | 100% | 105% | 97.8% (inactive) | 97.4% (inactive) | 104% (inactive) | 99.7% | 105%
10 | Cc1ccc(C)c(N2CCN(C(=O)c3ccccc3Br)CC2)c1 | 105% (inactive) | 102% | 99.5% | 101% (inactive) | 101% | 100% | 109% (inactive) | 98.8% (inactive) | 106% (inactive) | 103% | 105%
11 | CCc1cc(=O)oc2c(CN3CCCC3)c(O)c(Cl)cc12 | 97.6% (inactive) | 101% | 95.8% | 104% (inactive) | 105% | 100% | 110% (inactive) | 98.4% (inactive) | 107% (inactive) | 105% | 102%
12 | CCOC(=O)CCS(=O)(=O)c1nc(-c2ccccc2)cc(C(F)(F)F)n1 | 98.8% (inactive) | 102% | 93.5% | 164% (active) | 153% | 170% | 146% (inactive) | 127% (inactive) | 100% (inactive) | 106% | 92.3%
13 | Cc1ccccc1OC1CCN(C(=O)C2CCC(=O)N(C3CCCC3)C2)CC1 (stereo not drawn) | 97.6% (inactive) | 98.4% | 97.7% | 101% (inactive) | 99.2% | 99.3% | 105% (inactive) | 96.6% (inactive) | 95.5% (inactive) | 95.4% | 95%

— PubChem BioAssay
